IDE inh – human IDE inhibitors in live cells, primary screen, fluorescence polarization, HEK cells, FAbetaB substrate | inhibition, % at 5.59 µM | Insulin-degrading enzyme (Homo sapiens), P14735 | AID 434962, 2010 | FAbetaB cleavage | 320,000 compounds, 0.41% hits;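 active = percent inhibition above the average of all tested compounds plus 3 SD, set per screening campaign, cut at about 16% in these data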;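 also: IDE supplied by intact live HEK cells; FP after avidin binding of uncleaved biotin substrate so inhibition keeps polarization high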
Target sequence (P14735 whole entry, looked up): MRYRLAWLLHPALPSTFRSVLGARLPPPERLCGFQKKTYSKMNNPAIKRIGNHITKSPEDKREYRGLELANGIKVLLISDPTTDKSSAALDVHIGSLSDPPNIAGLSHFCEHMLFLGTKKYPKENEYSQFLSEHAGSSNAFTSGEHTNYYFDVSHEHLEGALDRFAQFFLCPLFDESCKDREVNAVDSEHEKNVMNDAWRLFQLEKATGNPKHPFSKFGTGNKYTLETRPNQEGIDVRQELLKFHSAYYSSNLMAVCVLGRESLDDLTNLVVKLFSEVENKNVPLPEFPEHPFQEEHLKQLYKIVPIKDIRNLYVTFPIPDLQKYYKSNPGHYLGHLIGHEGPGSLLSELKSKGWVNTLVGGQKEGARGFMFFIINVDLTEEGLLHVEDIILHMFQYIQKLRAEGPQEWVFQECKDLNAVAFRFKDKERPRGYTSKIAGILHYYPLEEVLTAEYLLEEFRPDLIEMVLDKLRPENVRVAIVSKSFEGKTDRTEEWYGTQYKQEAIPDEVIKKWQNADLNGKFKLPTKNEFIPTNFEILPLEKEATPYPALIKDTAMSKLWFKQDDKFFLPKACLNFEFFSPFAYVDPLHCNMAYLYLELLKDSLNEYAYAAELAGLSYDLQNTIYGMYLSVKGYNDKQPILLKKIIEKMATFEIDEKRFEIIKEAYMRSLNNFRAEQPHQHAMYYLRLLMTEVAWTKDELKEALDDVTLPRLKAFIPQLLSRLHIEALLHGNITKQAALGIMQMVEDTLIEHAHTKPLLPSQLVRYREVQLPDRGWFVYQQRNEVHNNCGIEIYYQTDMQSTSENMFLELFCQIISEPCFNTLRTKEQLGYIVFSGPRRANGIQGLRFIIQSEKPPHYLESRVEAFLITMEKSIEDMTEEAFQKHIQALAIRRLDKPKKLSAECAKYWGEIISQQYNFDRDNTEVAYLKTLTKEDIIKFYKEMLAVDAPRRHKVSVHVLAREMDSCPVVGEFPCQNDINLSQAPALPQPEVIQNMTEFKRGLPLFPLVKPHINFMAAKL
IDE act – human IDE activators in live cells, primary screen, fluorescence polarization, HEK cells, FAbeta-B substrate; 340,000 compounds, 0.073% hits; Insulin-degrading enzyme (Homo sapiens), P14735; activation, % at 5.96 µM; FAbeta-B cleavage; 0% vehicle, 100% cell-free pure enzyme wells;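 active = activation above the mean of all tested compounds plus 3 SD, set per screening campaign, cut at about 17% in these data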
HNF4A DNA FP – change in binding of human HNF4A to DNA, primary screen, biochemical, fluorescence polarization, FITC-DNA; activity change, % at 10 µM; AID 1224865, 2016; 360,000 compounds, 0.3% hits; 1 h; Hepatocyte nuclear factor 4-alpha (Homo sapiens), P41235; in the data active = activity change above about 30%, passing the limit was not always enough
CSN inh – inhibitors of CSN-mediated cullin deneddylation, primary screen, biochemical, fluorescence polarization, uHTS | COP9 signalosome complex subunit 5 (Homo sapiens), Q92905 | Purified CSN, SCF-Nedd8-OG deneddylation | inhibition, % at 12.5 µM | 360,000 compounds, 0.38% hits;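 active = pattern-corrected inhibition above about 35%, with an unprinted fluorescence ratio check between 0.5 and 1.5, limit read from the data, passing the limit was not always enough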
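Test system: Human Csn5 produced in HEK293T cells | Compound: 12.5 µM single point | Times: 90 min, room temperature | Signal: Fluorescence polarization readout | Read-out basis: % inhibition of substrate cleavage by Csn5 | Controls: no-enzyme wells high, enzyme-with-substrate wells low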
TPT1 inhibitor – Candida albicans TPT1 enzyme inhibitors, primary screen, biochemical, fluorescence polarization; tRNA 2'-phosphotransferase TPT1 (Candida albicans SC5314); recombinant caTPT1, FP RNA substrate dephosphorylation; inhibition, % at 5 µM; 300,000 compounds, 0.81% hits;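 active = inhibition above the mean of all tested compounds plus 3 SD, set per screening campaign, cut at about 24% in these data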
TPT1 inh confirm – Candida albicans TPT1 inhibitors, confirmation, biochemical, fluorescence polarization, triplicate; AID 2149, 2009; recombinant caTPT1, RNase T1 coupled; inhibition, % at 5 µM; shares compounds with TPT1 inhibitor; 2,400 compounds, 74% hits;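 active = inhibition above the primary screen limit, the mean inhibition of all tested compounds plus 3 SD, cut at about 25% in these data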
RNase T1 inh – RNase T1 inhibitors, counter-screen for TPT1 inhibitor project, biochemical, fluorescence polarization; shares compounds with TPT1 inhibitor; RNase T1 cleavage, 1536-well; inhibition, % at 5 µM; 2,400 compounds, 83% hits; AID 2153, 2009;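 active = inhibition above the solvent-only control well mean plus 3 SD, limit set per screening run, cut at about 23% in these data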;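 also: inhibitors block cleavage so intact labeled substrate keeps polarization high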
IDE inh confirm – human IDE inhibitors in live cells, confirmation, fluorescence polarization, HEK cells, FAbetaB substrate | shares compounds with IDE inh | FAbetaB cleavage | inhibition, % at 5.59 µM | 1,200 compounds, 51% hits | AID 435028, 2010;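 active = mean inhibition across triplicate wells above the cutoff set by the earlier primary insulin-degrading enzyme screen, cut at about 16% in these data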
HEK293 tox – cytotoxicity in HEK cells, cytotoxicity control for IDE inhibitor project, cell-based, luminescence. shares compounds with IDE inh. AID 449730, 2010. HEK293 cytotoxicity, ATP luminescence. 1,200 compounds, 28% hits. inhibition, % at 5.59 µM; in the data active = inhibition above about 22%
CSN deneddyl val – Csn5 deneddylation inhibitors, confirmation, biochemical, fluorescence polarization, single concentration, SCF-Nedd8OG substrate | inhibition, % at 16.6 µM | shares compounds with CSN inh | 540 compounds, 62% hits | Csn5 deneddylation of SCF-Nedd8OG, 90 min; in the data active = inhibition above about 50%
MMP-2 counter – MMP-2 protease inhibition counter-screen, confirmation, counter-screen for CSN deneddylation inhibitor project, biochemical, fluorescence, single concentration | shares compounds with CSN inh | recombinant MMP-2, FRET substrate fluorescence, 60 min | inhibition, % at 16.6 µM | 540 compounds, 33% hits | AID 720655, 2013;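 active = corrected plate-normalized z-score of 5 or more, or -5 or less, or inhibition of 15% or more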
Thrombin cntr – thrombin (bovine) inhibition, counter-screen for CSN hits; inhibition, % at 16.6 µM; 540 compounds, 49% hits; bovine thrombin cleavage of Ub4-pepOG, fluorescence polarization; shares compounds with CSN inh;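 active = inhibition at or above a set limit, with a fluorescence interference ratio between 0.5 and a set maximum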
A number is an active result. Compounds with a hit are over-represented: about 1.4% of the library has one in this group of screens.

For O=c1[nH]c(=S)[nH]c2c1C(c1ccc(Br)cc1)c1c([nH]c(=S)[nH]c1=O)O2 the results were IDE inh inactive, IDE act inactive, HNF4A DNA FP inactive, CSN inh 84, TPT1 inhibitor 82, TPT1 inh confirm inactive, RNase T1 inh inactive, CSN deneddyl val 50, MMP-2 counter 33 and Thrombin cntr 85.
CC(=O)c1sc2nc(-c3cccs3)ccc2c1N was read as IDE inh inactive, IDE act inactive, HNF4A DNA FP inactive, CSN inh inactive and TPT1 inhibitor inactive.
`CCCN1CCc2c(sc(NC(=O)c3ccc(S(=O)(=O)N(C)c4ccccc4)cc3)c2C(=O)NC)C1` gave IDE inh inactive, IDE act inactive, HNF4A DNA FP 67, CSN inh 42, TPT1 inhibitor 104, TPT1 inh confirm 110, RNase T1 inh 118, CSN deneddyl val 179, MMP-2 counter inactive and Thrombin cntr inactive.
`CCN1C(=O)/C(=C\N2CCCc3ccccc32)SC1=S` gave IDE inh inactive, IDE act inactive, HNF4A DNA FP inactive, CSN inh inactive and TPT1 inhibitor inactive.
For Nc1nc2ncccn2c1-c1ccc(C(F)(F)F)cc1 the results were HNF4A DNA FP inactive and CSN inh inactive.
For Nc1[nH]c(C(=O)c2ccccc2)c(-c2ccncc2)c1C(=O)NCc1ccc(Cl)cc1 the results were HNF4A DNA FP inactive and CSN inh inactive.
Screening COc1cc(/C=C2/SC(=S)N(Cc3ccccc3)C2=O)ccc1O returned IDE inh 115, IDE act inactive, HNF4A DNA FP 69, CSN inh 57, TPT1 inhibitor 24, TPT1 inh confirm 37, RNase T1 inh 46, IDE inh confirm 139, HEK293 tox inactive, CSN deneddyl val 58, MMP-2 counter inactive and Thrombin cntr inactive.
COc1cc(/C=C2\SC(=S)N(C(C(=O)O)c3ccccc3)C2=O)ccc1O (stereo not drawn) was read as IDE inh 64, IDE act inactive, HNF4A DNA FP inactive, CSN inh 39, TPT1 inhibitor 27, TPT1 inh confirm 28, RNase T1 inh 41, IDE inh confirm 174, HEK293 tox inactive, CSN deneddyl val 73, MMP-2 counter inactive and Thrombin cntr 61.
Screening CCOc1cc(/C=C2\SC(=S)N(C(C(=O)O)c3ccccc3)C2=O)ccc1O (stereo not drawn) returned IDE inh 68, IDE act inactive, HNF4A DNA FP inactive, CSN inh 41, TPT1 inhibitor 45, TPT1 inh confirm 48, RNase T1 inh 61, IDE inh confirm 140, HEK293 tox inactive, CSN deneddyl val 81, MMP-2 counter inactive and Thrombin cntr 55.
`CCCc1ccc2ccc3ccccc3c2n1` gave HNF4A DNA FP inactive and CSN inh inactive.
`Cc1cc(/C=C2\SC(=S)N(C)C2=O)c(C)n1-c1ccc(O)cc1` gave IDE inh inactive, IDE act inactive, HNF4A DNA FP 79, CSN inh 51, TPT1 inhibitor 120, TPT1 inh confirm 129, RNase T1 inh 129, CSN deneddyl val 181, MMP-2 counter inactive and Thrombin cntr 62.
COC1=C/C(=C/c2c(N)n3cc(C)sc3nc2=O)C=CC1=O was read as IDE inh inactive, IDE act inactive, HNF4A DNA FP 66, CSN inh 78, TPT1 inhibitor 81, TPT1 inh confirm 127, RNase T1 inh 128, CSN deneddyl val 66, MMP-2 counter inactive and Thrombin cntr 62.
CC1(C(=O)Nc2cccc(S(=O)(=O)N3CCOCC3)c2)Cc2ccccc2C(=O)O1 (stereo not drawn) was read as IDE inh inactive, IDE act inactive, HNF4A DNA FP inactive, CSN inh inactive and TPT1 inhibitor inactive.
Screening O=[N+]([O-])c1ccc(/C=C/C2=NN(c3ccccc3)C(c3ccco3)C2)cc1 (stereo not drawn) returned IDE inh 36, IDE act inactive, HNF4A DNA FP 83, CSN inh 64, TPT1 inhibitor 70, TPT1 inh confirm 64, RNase T1 inh 66, IDE inh confirm 53, HEK293 tox inactive, CSN deneddyl val 107, MMP-2 counter inactive and Thrombin cntr inactive.
For COc1cccc(C(=O)COc2cccc(NC(=O)c3cccc([N+](=O)[O-])c3)c2)c1 the results were IDE inh inactive, IDE act inactive, HNF4A DNA FP inactive, CSN inh inactive and TPT1 inhibitor inactive.
`Cc1ccc(CNC(=O)c2c(-c3ccccc3Cl)noc2C)cc1` gave IDE inh inactive, IDE act inactive, HNF4A DNA FP inactive, CSN inh inactive and TPT1 inhibitor inactive.
For C=CCSc1nc2[nH]ncc2c(=O)[nH]1 the results were IDE inh inactive, IDE act inactive, HNF4A DNA FP inactive, CSN inh inactive and TPT1 inhibitor inactive.
